Entries after “also recorded” stand apart in the source; their conditions may differ. Where two headings read alike, the source gives them in different places. One block for each molecule: values may come before it.
What was measured:
[1] = tested on: TC32 cells; assay: Cell proliferation assay; type: cell-based, human; conditions: for Fold loss of growth inhibitory activity in TC32 cells compared to 2: relative to 2
[2] = tested on: ES cell lines (TC32 and TC71); assay: Cell proliferation assay in ES cell lines; type: cell-based, human; conditions: for Growth inhibition / antiproliferative activity in words: ES cell lines containing EWS-FLI1; for GI50: read-out: GI50 bound used to select compounds for the reporter assay
[3] = tested on: TC32 cells; conditions: cited from earlier work
[4] = molecular target: BSA (Bos taurus, UniProt P02769); assay: ELISA-like binding assay, immobilized BSA control; set-up: species or system bovine; conditions: BSA immobilized instead of EWS-FLI1
Sequence of BSA (P02769 25-607): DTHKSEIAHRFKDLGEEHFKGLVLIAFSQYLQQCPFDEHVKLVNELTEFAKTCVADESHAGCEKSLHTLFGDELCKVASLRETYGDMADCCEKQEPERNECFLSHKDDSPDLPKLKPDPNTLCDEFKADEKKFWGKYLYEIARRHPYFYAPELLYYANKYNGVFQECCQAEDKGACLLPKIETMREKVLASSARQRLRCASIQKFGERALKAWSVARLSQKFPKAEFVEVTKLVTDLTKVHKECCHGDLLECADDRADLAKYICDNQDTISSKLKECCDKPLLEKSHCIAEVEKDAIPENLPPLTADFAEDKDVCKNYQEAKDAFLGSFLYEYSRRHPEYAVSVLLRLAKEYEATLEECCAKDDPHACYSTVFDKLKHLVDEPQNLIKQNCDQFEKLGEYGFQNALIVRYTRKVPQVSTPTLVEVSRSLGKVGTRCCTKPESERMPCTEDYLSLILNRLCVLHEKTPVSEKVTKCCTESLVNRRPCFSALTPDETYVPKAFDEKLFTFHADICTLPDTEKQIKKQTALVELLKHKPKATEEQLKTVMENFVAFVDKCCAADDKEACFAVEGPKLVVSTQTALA
In short: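 BSA immobilized in wells in place of recombinant EWS-FLI1. Biotinylated test compound, diluted from DMSO stock in assay buffer, was incubated 1 h. Wells washed five times. Detection used HRP-streptavidin (1:5000, 1 h, room temperature) and colorimetric substrate, with absorbance at 405 nm.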

[5] = molecular target: T1, EWS-FLI1 (Homo sapiens, UniProt Q01543+Q01844); assay: ELISA-like binding assay of biotin conjugate to immobilized recombinant EWS-FLI1
T1 sequence (Q01844 1-264): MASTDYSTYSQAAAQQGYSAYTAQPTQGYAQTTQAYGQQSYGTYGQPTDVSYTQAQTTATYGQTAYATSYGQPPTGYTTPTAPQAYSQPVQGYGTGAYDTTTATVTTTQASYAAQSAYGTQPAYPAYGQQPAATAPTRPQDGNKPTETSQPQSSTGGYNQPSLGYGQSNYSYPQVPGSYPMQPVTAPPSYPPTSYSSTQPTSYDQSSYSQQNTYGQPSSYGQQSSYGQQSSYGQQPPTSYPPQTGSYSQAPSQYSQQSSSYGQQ
T1 sequence (Q01543 220-452): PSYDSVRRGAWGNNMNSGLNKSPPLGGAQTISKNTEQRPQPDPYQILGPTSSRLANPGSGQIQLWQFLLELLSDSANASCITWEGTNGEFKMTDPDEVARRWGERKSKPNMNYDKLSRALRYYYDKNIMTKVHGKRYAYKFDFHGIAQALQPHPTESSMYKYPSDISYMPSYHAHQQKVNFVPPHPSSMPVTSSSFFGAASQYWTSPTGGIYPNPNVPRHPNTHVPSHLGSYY
In short: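 EWS-FLI1 expressed in BL21 (1 mM IPTG, 2 h, 27 °C) and recovered from inclusion bodies. Denatured in guanidinium, Ni-chelate purified, refolded on-column by gradient out of urea, then imidazole-eluted. Wells coated overnight with 20 nM protein and blocked with 4% BSA/PBS (1 h, rt). Biotinylated test compound from DMSO stock added for 1 h. Detection used HRP-streptavidin (1:5000, 1 h, rt) and colorimetric substrate read at 405 nm.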

[6] = molecular target: T1, EWS-FLI1; assay: EWS-FLI1/NR0B1 reporter luciferase assay in transfected COS7 cells; type: cell-based; conditions: COS7 cells transfected with EWS-FLI1 and NR0B1 reporter, 20 h treatment
In short: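 COS7 cells (DMEM, 10% FBS) transiently co-transfected with NR0B1 luciferase reporter carrying EWS-FLI1 binding sites plus full-length EWS-FLI1 or empty pCI-neo vector. Treated 1.5 h post-transfection with test compound at 0.05, 0.15, 0.5, 1.5, 5 or 15 μM, or DMSO. Luciferase measured 20 h later. IC50 from sigmoidal dose–response fit. Quadruplicate wells, mean ± SD of a representative experiment.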

[7] = tested on: ES cells; conditions: read-out: GI50 in ES cells; several ES cells; cited from earlier work
[8] = molecular target: T1, EWS-FLI1; conditions: binding to EWS-FLI1; cited from earlier work
[9] = tested on: ES orthotopic xenografts; conditions: cited from earlier work
[10] = tested on: COS7 cells; assay: Cell proliferation assay; type: cell-based, monkey; conditions: WST, 48 h
[11] = tested on: PANC1 cells; assay: Cell proliferation assay; type: cell-based, human; conditions: PANC1 cells (selectivity control)
In short: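 TC71 grown in RPMI with 10% FBS and 1% HEPES; PANC1 in DMEM with 10% FBS; both at 37 °C, 5% CO2. Cells plated in colorless medium at 5000–15000 cells/well depending on line. Test compound or DMSO vehicle added the day after plating. Viable cells quantified by MTT or WST-1 after 3 days of treatment. GI50 derived by nonlinear regression.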

Molecule: COc1ccc(C(=O)CC2(O)C(=O)Nc3c(OC)ccc(OC)c32)cc1 (stereo not shown) [6e, 3-Hydroxy-4,7-dimethoxy-3-(2-(4-methoxyphenyl)-2-oxoethyl)indolin-2-one]
GI50 in TC32 cells [1]: 1000 nM

Molecule: COc1ccc(C(=O)CC2(O)C(=O)Nc3c(Cl)ccc(Cl)c32)c(OC)c1OC (stereo not shown) [9f, 4,7-Dichloro-3-hydroxy-3-(2-oxo-2-(2,3,4-trimethoxyphenyl)ethyl)indolin-2-one]
Fold loss of growth activity / potency compared to 2 ([2]; ES cells, relative to 2): 3 fold

Molecule: COc1ccc(C(=O)C[C@]2(O)C(=O)Nc3c(Cl)ccc(Cl)c32)cc1 [R-(+)]
In vitro activity of enantiomer in words ([3]; in vitro): almost inactive

Molecule: Nc1ccc(C(=O)CC2(O)C(=O)Nc3c(Cl)ccc(Cl)c32)cc1 (stereo not shown) [9s, 3-[2-(4-Aminophenyl-2-oxoethyl)]-4,7-dichloro-3-hydroxyl 1,3-dihydroindol-2-one]
Growth inhibition / antiproliferative activity in words [2]: complete loss of activity

Molecule: COc1cccc(C(=O)CC2(O)C(=O)Nc3c(Cl)ccc(Cl)c32)c1OC (stereo not shown) [9e, 4,7-Dichloro-3-(2-(2,3-dimethoxyphenyl)-2-oxoethyl)-3-hydroxyindolin-2-one]
Growth inhibition / antiproliferative activity in words [2]: reduced inhibition of cell growth

Binding to immobilized BSA in words [4]: No binding was detected
Concentration at which binding saturation was reached [5]: 20 µM
Molecule: CN(C(=O)CCCCCNC(=O)CCCC[C@H]1SCC2NC(=O)NC21)c1ccc(C(=O)CC2(O)C(=O)Nc3c(Cl)ccc(Cl)c32)cc1 (stereo partly drawn) [compound 24, N-(4-(2-(4,7-Dichloro-3-hydroxy-2-oxoindolin-3-yl)acetyl)phenyl)-N-methyl-6-(5-((4R)-2-oxohexahydro-1H-thieno[3,4-d]imidazol-4-yl)pentanamido)hexanamide]

Inhibition of EWS-FLI1 transcriptional activity in words [6]: lower than 2
Molecule: COc1ccc(C(=O)CC2(O)C(=O)Nc3c(Cl)ccc(Cl)c32)c(OC)c1 (stereo not shown) [9c, 4,7-Dichloro-3-(2-(2,4-dimethoxyphenyl)-2-oxoethyl)-3-hydroxyindolin-2-one]

Inhibition of EWS-FLI1 transcriptional activity in words [6]: did not display any inhibition
Molecule: COc1ccc(C(=O)CC2(OC)C(=O)Nc3c(Cl)ccc(Cl)c32)cc1 (stereo not shown) [compound 11, 4,7-Dichloro-3-methoxy-3-(2-(4-methoxyphenyl)-2-oxoethyl)indolin-2-one]
Growth inhibition / antiproliferative activity in words [2]: complete loss of inhibitory activity; also recorded: no antiproliferative activity

Molecule: COc1ccc(C(=O)CC2(O)C(=O)Nc3c(Cl)ccc(Cl)c32)cc1 (stereo not shown) [compound 2, YK-4-279]
GI50 [7]: 500 to 2000 nM
GI50 in TC32 cells ([3]; TC32 cells): 900 nM
Kd [8]: 9480 nM
Growth of ES orthotopic xenografts in words [9]: reduces the growth
Cytotoxicity / effect on COS7 cell proliferation in words [10]: negligible effect

Inhibition of EWS-FLI1 transcriptional activity in words [6]: modest inhibitory effects
Molecule: 4,7-Dichloro-3-methoxy-3-(2-(4-methoxyphenyl)-2-oxoethyl)indolin-2-one [14a]
Fold loss of growth inhibitory activity in TC32 cells compared to 2 [1]: 2 fold
GI50 ([2]; ES cells): ≤ 2700 nM

Molecule: CN(C)c1ccc(C(=O)CC2(O)C(=O)Nc3c(Cl)ccc(Cl)c32)cc1 (stereo not shown) [9u, 4,7-Dichloro-3-(2-(4-(dimethylamino)phenyl)-2-oxoethyl)-3-hydroxyindolin-2-one]
GI50 in TC32 cells [1]: 260 nM
Fold increase in potency compared to 2 ([2]; ES cells, relative to 2): over 3 fold

Molecule: CC(C)Oc1ccc(C(=O)CC2(O)C(=O)Nc3c(Cl)ccc(Cl)c32)cc1 (stereo not shown) [9p, 4,7-Dichloro-3-hydroxy-3-(2-(4-isopropoxyphenyl)-2-oxoethyl)indolin-2-one]
Growth inhibition / antiproliferative activity in words [2]: complete loss of activity

Molecule: COc1cccc(C(=O)CC2(O)C(=O)Nc3c(Cl)ccc(Cl)c32)c1 (stereo not shown) [9b, 4,7-Dichloro-3-hydroxy-3-(2-(3-methoxyphenyl)-2-oxoethyl)indolin-2-one]
Growth inhibition / antiproliferative activity in words [2]: reduced inhibition of cell growth

Inhibition of EWS-FLI1 transcriptional activity in words [6]: modest inhibitory effects
Molecule: COc1ccc(C(=O)CC2(OC)C(=O)N(C)c3c(Cl)ccc(Cl)c32)cc1 (stereo not shown) [compound 15, 4,7-Dichloro-3-methoxy-3-(2-(4-methoxyphenyl)-2-oxoethyl)-1-methylindolin-2-one]
Growth inhibition / antiproliferative activity in words [2]: inactive; also recorded: no antiproliferative activity

Inhibition of EWS-FLI1 transcriptional activity in words [6]: lower than 2
Molecule: 4,7-Dichloro-3-hydroxyl-3-(2-oxo-2-p-tolylethyl)-1,3-dihydroindol-2-one [9m]
Fold loss of growth activity / potency compared to 2 ([2]; ES cells, relative to 2): 3 fold
GI50 ([2]; ES cells): ≤ 2700 nM

Molecule: COc1ccc(C(=O)CC2(O)C(=O)Nc3c(Cl)ccc(Cl)c32)cn1 (stereo not shown) [compound 18, 4,7-Dichloro-3-hydroxy-3-(2-(6-methoxypyridin-3-yl)-2-oxoethyl)indolin-2-one]
Growth inhibition / antiproliferative activity in words [2]: complete loss of growth inhibition

Molecule: COc1ccc(C(=O)/C=C2\C(=O)Nc3c(Cl)ccc(Cl)c32)cc1 [compound 10, (Z)-4,7-Dichloro-3-(2-(4-methoxyphenyl)-2-oxoethylidene)indolin-2-one]
GI50 in TC32 cells [1]: 1000 nM

Molecule: O=C(CC1(O)C(=O)Nc2c(Cl)ccc(Cl)c21)c1ccc(Cl)cc1 (stereo not shown) [compound 1, 4,7-dichloro-3-(2-(4-chlorophenyl)-2-oxoethyl)-3-hydroxyindolin-2-one]
GI50 in TC32 cells ([3]; TC32 cells): 20000 nM

Molecule: O=C(CC1(O)C(=O)Nc2c(Cl)ccc(Cl)c21)c1ccc(Oc2ccccc2)cc1 (stereo not shown) [9q, 4,7-Dichloro-3-hydroxy-3-(2-oxo-2-(4-phenoxyphenyl)ethyl)indolin-2-one]
Growth inhibition / antiproliferative activity in words [2]: complete loss of activity

Inhibition of EWS-FLI1 transcriptional activity in words [6]: did not inhibit
Molecule: COc1ccccc1C(=O)CC1(O)C(=O)Nc2c(Cl)ccc(Cl)c21 (stereo not shown) [9a, 4,7-Dichloro-3-hydroxy-3-(2-(2-methoxyphenyl)-2-oxoethyl)indolin-2-one]
Growth inhibition / antiproliferative activity in words [2]: reduced inhibition of cell growth; also recorded: no antiproliferative activity

Molecule: 4,7-Dichloro-3-(2-(4-ethoxyphenyl)-2-oxoethyl)-3-hydroxyindolin-2-one [9n]
Growth inhibition / antiproliferative activity in words [2]: complete loss of activity

Molecule: COc1ccc(C(=O)CC2(O)C(=O)N(c3ccccc3)c3c(Cl)ccc(Cl)c32)cc1 (stereo not shown) [14b, 4,7-Dichloro-3-hydroxy-3-(2-(4-methoxyphenyl)-2-oxoethyl)-1-phenylindolin-2-one]
Growth inhibition / antiproliferative activity in words [2]: complete loss of activity

Molecule: O=C(CC1(O)C(=O)Nc2c(Cl)ccc(Cl)c21)c1ccc(C(F)(F)F)cc1 (stereo not shown) [9j, 4,7-Dichloro-3-hydroxy-3-(2-oxo-2-(4-(trifluoromethyl)phenyl)ethyl)indolin-2-one]
Inhibition of PANC1 cell growth in words [11]: inhibited PANC1 cells growth
Fold loss of growth inhibitory activity in TC32 cells compared to 2 [1]: 3 fold

Molecule: COc1cc(OC)cc(C(=O)CC2(O)C(=O)Nc3c(Cl)ccc(Cl)c32)c1 (stereo not shown) [9d, 4,7-Dichloro-3-(2-(3,5-dimethoxyphenyl)-2-oxoethyl)-3-hydroxyindolin-2-one]
Fold loss of growth inhibitory activity in TC32 cells compared to 2 [1]: ~10 fold

Molecule: COc1ccc(C(=O)CC2(O)C(=O)Nc3c(Cl)ccc(Cl)c32)cc1 (single isomer, unassigned) [S-(−) enantiomer of 2]
Fold more potent in vitro than racemic 2 ([3]; in vitro): 4 fold
GI50 ([3]; read-out: GI50 of single enantiomer, in vitro, TC32 cells): 280 nM
